Measured values reported in PMC3700807 (Planta medica, 2011).
Converted amounts (≈) assume the structure as drawn. One block for each compound: values may come before it.

What was measured:
[1] = test system: Leishmania donovani axenic amastigotes; test: Antileishmanial assay, axenic amastigotes; format: cell-based; conditions: Leishmania donovani, 72 h, read-out: Leishmania donovani Axenic Amastigotes IC90
[2] = test system: Leishmania donovani amastigotes in THP1 macrophage cultures; test: Antileishmanial macrophage-amastigote assay; format: cell-based; conditions: Leishmania donovani, THP-1, read-out: Leishmania donovani Macrophage-Amastigotes IC50, amastigotes in THP1 macrophage cultures; mean ± S.D. of three observations
[3] = Cytotoxicity to PMA transformed THP1 cells; format: cell-based; conditions: human, PMA transformed THP1 cells
[4] = test system: Candida albicans (ATCC 90028); test: Antimicrobial susceptibility assay, C. albicans; format: cell-based; conditions: Candida albicans
Method in brief: (§1)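 Yeasts were tested by a modified CLSI broth-dilution method, with growth monitored by optical density. Amphotericin B was the drug control in each assay. IC50 (50% inhibition vs controls) was curve-fitted from duplicate readings. MIC is the lowest concentration allowing no detectable growth. For MFC, 5 μL from each clear well was plated on agar and incubated until growth was seen.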

[5] = test system: Cryptococcus neoformans (ATCC 90113); test: Antimicrobial susceptibility assay, C. neoformans; format: cell-based; conditions: Cryptococcus neoformans
Method in brief: as §1

[6] = test system: Aspergillus fumigatus (ATCC 204305); test: Antimicrobial susceptibility assay, A. fumigatus; format: cell-based; conditions: Aspergillus fumigatus
Method in brief: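 Broth-dilution susceptibility test in medium with 5% Alamar Blue for growth detection. Amphotericin B was the drug control in each assay. IC50 (50% inhibition vs controls) was curve-fitted from duplicate readings. MIC is the lowest concentration with no detectable growth. For MFC, 5 μL from each clear well was moved to agar and incubated until growth appeared.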

[7] = test system: Plasmodium falciparum D6 (chloroquine-sensitive clone); test: In vitro antiplasmodial assay; format: cell-based; conditions: Plasmodium falciparum, D6, read-out: P. falciparum D6 IC50
[8] = test system: Plasmodium falciparum W2 (chloroquine-resistant clone); test: In vitro antiplasmodial assay; format: cell-based; conditions: Plasmodium falciparum, W2, read-out: P. falciparum W2 IC50
[9] = test system: Staphylococcus aureus (ATCC 29213); test: Antimicrobial susceptibility assay, S. aureus; format: cell-based; conditions: Staphylococcus aureus
Method in brief: (§2)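 Bacteria were tested by a modified CLSI broth-dilution method, with growth read as optical density. Ciprofloxacin was the drug control in each assay. IC50 (50% inhibition relative to controls) was fitted from duplicate readings. MIC is the lowest concentration with no detectable growth. For MBC, 5 μL from each clear well was transferred to agar and incubated until growth appeared.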

[10] = test system: methicillin-resistant S aureus (MRSA, ATCC 33591); test: Antimicrobial susceptibility assay, MRSA; format: cell-based, Staphylococcus aureus; conditions: Staphylococcus aureus, ATCC33591|MRSA
Method in brief: as §2

[11] = test system: Mycobacterium intracellulare (ATCC 23068); test: Antimicrobial susceptibility assay, M. intracellulare; format: cell-based; conditions: Mycobacterium intracellulare
Method in brief: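 Mycobacterium intracellulare (ATCC 23068) was tested by a modified broth susceptibility method, with growth detected in medium containing 5% Alamar Blue. IC50 was fitted against untreated controls from duplicate readings. MIC was taken as the lowest concentration with no detectable growth. For MBC, clear wells were subcultured onto agar and incubated until growth appeared. Ciprofloxacin was included as the drug control in each assay.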

[12] = test system: Leishmania donovani promastigotes; test: Antileishmanial assay, promastigotes; format: cell-based; conditions: Leishmania donovani, 72 h, read-out: Leishmania donovani Promastigotes IC90
[13] = test system: Plasmodium falciparum D6 (chloroquine-sensitive clone); conditions: data reported previously; cited from earlier work
[14] = test system: Plasmodium falciparum W2 (chloroquine-resistant clone); conditions: data reported previously; cited from earlier work
VERO cells = VERO cells cytotoxicity; data reported previously; cited from earlier work

IC90 [1]: 0.97 ± 0.14 µg/mL (≈ 1.05 µM) | IC50 [2]: 0.14 ± 0.02 µg/mL (≈ 0.152 µM) | IC50 ([4]; ATCC90028, read-out: C. albicans IC50): 0.13 µg/mL (≈ 0.141 µM) | IC50 ([5]; ATCC90113, read-out: C. neoformans IC50): 0.32 µg/mL (≈ 0.346 µM) | MIC ([5]; ATCC90113, read-out: C. neoformans MIC): 1.25 µg/mL (≈ 1.35 µM) | IC50 ([6]; ATCC204305, read-out: A. fumigatus IC50): 0.72 µg/mL (≈ 0.779 µM) | MIC ([6]; ATCC204305, read-out: A. fumigatus MIC): 1.25 µg/mL (≈ 1.35 µM)
Compound: C[C@@H]1[C@H](O)[C@@H](C)/C=C/C=C/C=C/C=C/C=C/C=C/C=C/[C@H](O[C@@H]2O[C@H](C)[C@@H](O)[C@H](N)[C@@H]2O)C[C@@H]2O[C@](O)(C[C@@H](O)C[C@@H](O)[C@H](O)CC[C@@H](O)C[C@@H](O)CC(=O)O[C@H]1C)C[C@H](O)[C@H]2C(=O)O [Amphotericin B, reference compound]
IC50 [3]: 3.34 ± 0.41 µg/mL (≈ 3.61 µM) | IC90 [3]: 8.05 ± 1.33 µg/mL (≈ 8.71 µM) | MFC ([4]; ATCC90028, read-out: C. albicans MFC): 0.63 µg/mL (≈ 0.682 µM) | MFC ([5]; ATCC90113, read-out: C. neoformans MFC): 1.25 µg/mL (≈ 1.35 µM) | MFC ([6]; ATCC204305, read-out: A. fumigatus MFC): 2.5 µg/mL (≈ 2.71 µM)

Compound: C[C@@H]1CC[C@H]2[C@@H](C)C(=O)O[C@@H]3O[C@@]4(C)CC[C@@H]1[C@]32OO4 [Artemisinin]
IC50 [7]: 0.016 µg/mL (≈ 0.0567 µM) | IC50 [8]: 0.017 µg/mL (≈ 0.0602 µM)

Compound: CCN(CC)CCCC(C)Nc1ccnc2cc(Cl)ccc12 (centres unmarked) [Chloroquine]
IC50 [7]: 0.017 µg/mL (≈ 0.0531 µM) | IC50 [8]: 0.14 µg/mL (≈ 0.438 µM)

IC50 ([9]; ATCC29213, read-out: S. aureus IC50): 0.1 µg/mL (≈ 0.302 µM) | IC50 ([10]; read-out: MRSA IC50): 0.08 µg/mL (≈ 0.241 µM) | MIC ([10]; read-out: MRSA MIC): 0.25 µg/mL (≈ 0.754 µM) | IC50 ([11]; ATCC23068, read-out: M. intracellulare IC50): 0.25 µg/mL (≈ 0.754 µM) | MIC ([11]; ATCC23068, read-out: M. intracellulare MIC): 0.5 µg/mL (≈ 1.51 µM)
Compound: O=C(O)c1cn(C2CC2)c2cc(N3CCNCC3)c(F)cc2c1=O [Ciprofloxacin, reference compound]
MBC ([9]; ATCC29213, read-out: S. aureus MBC): > 20 µg/mL | MBC ([10]; read-out: MRSA MBC): 1 µg/mL (≈ 3.02 µM) | MBC ([11]; ATCC23068, read-out: M. intracellulare MBC): > 20 µg/mL

Compound: C[C@@H]1N[C@H](CCCCCCCCCCc2cc(CCCCCCCCCC[C@@H]3CC[C@H](O)[C@@H](C)N3)c3[n+](c2)CCC3)CC[C@H]1O [Compound 2, prosopilosidine]
IC90 [12]: 4.17 ± 0.54 µg/mL | IC90 [1]: 25.4 ± 5.3 µg/mL | IC50 [2]: 3.23 ± 0.54 µg/mL | IC50 [3]: 9.49 ± 2.25 µg/mL | IC90 [3]: > 20 µg/mL | P. falciparum D6 IC50 [13]: 0.039 ± 0.002 µg/mL | P. falciparum W2 IC50 [14]: 0.095 ± 0.002 µg/mL | VERO IC50 (VERO cells): >23.8 µg/mL
